Data on four molecules can be found in ChEMBL document CHEMBL1145345, “Galactosyl derivatives of L-arginine and D-arginine: synthesis, stability, cell permeation, and nitric oxide production in pituitary GH3 cells” (J Med Chem, 2006).

Assay type in all cases: functional, cell-based
In assay [1] the test system is AEC. As to the kind of experiment: Increase in DAF2 monitored NO production in BAEC at 10 mM after 30 mins. Conditions: Bos taurus. The method, boiled down: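 Bovine aortic endothelial cells grown in DMEM/10% FBS, exposed to 10 mM compound in normal Krebs solution (pH 7.4) for 30 min at 37 °C. Then loaded with 10 µM DAF-2DA for 30 min, fixed with 4% paraformaldehyde for 5 min, and imaged by fluorescence microscopy (ex/em 495/515 nm). Output is % of Krebs-only control fluorescence.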

Assay [2] relates to GH3. As to the kind of experiment: Area under DAF2 monitored nitrite production in GH3 cells-incubation period curve.
For assay [3], the system named is GH3. Description: Increase in DAF2 monitored NO production in GH3 cells at 30 mins. The method, boiled down:
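GH3 cells in F10 with 10% FBS and 15% horse serum, treated 30 min at 37 °C with 3, 10 or 30 mM compound in normal Krebs (pH 7.4). Loaded with 10 µM DAF-2DA for 30 min, fixed in 4% paraformaldehyde, and fluorescence read by densitometry at 495/515 nm. Reported as % of Krebs-only control; mean ± S.E. of three values from three sessions.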

Assay [4] concerns GH3. Description: Increase in DAF2 monitored nitrite production in GH3 cells at 30 mins.

Molecules are shown by their SMILES. Calls of active or inactive are those of the source. The calls are words filed in the database; no cut-off is given here.

`N=C(N)NCCC[C@@H](N)C(=O)O`: in assay [1], the outcome was Active. The AUC in assay [2] was 2470 ng·h/mL.

`NC(N)=NCCC[C@H](N)C(=O)OC[C@H]1O[C@H](O)[C@H](O)[C@@H](O)[C@H]1O`: the outcome in assay [1], in assay [3] and in assay [4] was Active.

On to `NC(N)=NCCC[C@@H](N)C(=O)OC[C@H]1O[C@H](O)[C@H](O)[C@@H](O)[C@H]1O`, for which, in assay [1], the outcome was Active. Also, in assay [2], the AUC is 7500 ng·h/mL.

As for `N=C(N)NCCC[C@H](N)C(=O)O`, the result in assay [1] was Active. The molecule further came in with an AUC in assay [2] of 1390 ng·h/mL.
